Results taken from ChEMBL document CHEMBL4342471, “Discovery of Thieno[2,3-d]pyrimidine-Based Hydroxamic Acid Derivatives as Bromodomain-Containing Protein 4/Histone Deacetylase Dual Inhibitors Induce Autophagic Cell Death in Colorectal Carcinoma Cells” (J Med Chem, 2020).
Calls of active or inactive are those of the source. No cut-off for these calls is given here.

Columns and labels:
HCT-116 [1] = experiment: Inhibition of colony formation in human HCT116 cells at 0.2 to 0.5 uM incubated for 24 hrs; type: functional, cell-based
Outline: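 HCT-116 colony formation assessed after treatment at 0.2 or 0.5 µM.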

HCT-116 [2] = experiment: Induction of apoptosis in human HCT116 cells assessed as viable cells at 0.5 uM by Annexin-V FITC/propidium iodide staining-based flow cytometry (reference value: 93.4 %); type: functional; conditions: read-out: Activity
[3] = target: Bromodomain-containing protein 3 (Homo sapiens, UniProt Q15059); experiment: Inhibition of human recombinant His-tagged BRD3 BD1 domain expressed in Escherichia coli BL21(DE3)-R3-pRARE2 cells by AlphaScreen assay
HCT-116 [4] = experiment: Induction of apoptosis in human HCT116 cells assessed as early apoptotic cells at 0.2 uM by Annexin-V FITC/propidium iodide staining-based flow cytometry (reference value: 2.8 %); type: functional
LoVo = experiment: Cytotoxicity against human LoVo cells assessed as reduction in cell viability; type: functional, cell-based
Outline: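 Antiproliferative IC50 values were measured by MTT assay across a panel of colorectal carcinoma cell lines and normal colorectal epithelial cells.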

Mus musculus [5] = experiment: Downregulation of Ki67 expression in tumor tissue of BALB/cAnNCrl mouse xenografted with human HCT116 cells at 15 to 30 mg/kg, po administered on day 1 to day 19 measured on day 19 by Ki67-staining based immunohistochemical analysis; type: functional, organism-based
Outline: (§1)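 HCT-116 xenograft mice were dosed orally at 15 or 30 mg/kg, or 30 mg/kg for reference agents, for 19 days, with vehicle or saline controls. Tumor sections were stained for Ki-67, c-Myc, Ac-H3, BRD4, LC3-II, LIFR and p-STAT3 by immunohistochemistry, and TUNEL staining was used as the apoptosis marker.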

Homo sapiens [6] = species: Homo sapiens; experiment: Inhibition of BRD4/HDAC in human HCT116 cells assessed as increase in LIF mRNA level at 0.5 uM after 24 hrs by RT-PCR analysis; type: cell-based
Outline: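 HCT-116 cells incubated 24 h with test agent (0.5 µM, 2.0 µM or 10 µM depending on compound); IL6, OSM, LIF and CTF1 mRNA levels then quantified.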

Mus musculus [7] = experiment: In vivo inhibition of BRD4 in BALB/cAnNCrl mouse xenografted with human HCT116 cells assessed as decrease in c-Myc expression in tumor tissue at 15 to 30 mg/kg, po administered on day 1 to day 19 measured on day 19 by immunohistochemical analysis; type: functional, organism-based; outline: as §1
HCT-116 [8] = experiment: Antitumor activity against human HCT116 cells xenografted in orally dosed BALB/cAnNCrl mouse assessed as reduction in tumor volume administered on day 1 to day 19 relative to control; type: functional, organism-based
Outline: (§2)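 HCT-116 xenografts in mice were given the test agent orally at 15 or 30 mg/kg, with a saline control group, over 19 days. Tumor volume was followed during treatment and tumors were weighed at the end. Body weight was monitored. Inhibition is expressed as treatment-to-control (T/C) ratio.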

HCT-116 [9] = experiment: Antitumor activity against human HCT116 cells xenografted in BALB/cAnNCrl mouse assessed as reduction in tumor volume by measuring T/C ratio at 15 mg/kg, po administered on day 1 to day 19 relative to control; type: functional; outline: as §2
Homo sapiens [10] = species: Homo sapiens; experiment: Inhibition of BRD4/HDAC in human HCT116 cells assessed as inhibition of IL6-JAK-STAT3 signaling pathway by measuring decrease in STAT3 phosphorylation at 0.5 uM after 24 hrs by Western blot analysis; type: cell-based
Outline: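 HCT-116 cells treated 24 h with 0.5 µM, 5.0 µM or 10 µM test agent depending on compound; OSMR, LIFR and downstream pathway proteins detected by western blot.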

[11] = target: T1, Bromodomain-containing protein 4 (Homo sapiens, UniProt O60885); experiment: Inhibition of BRD4 in human HCT116 cells transfected with ATG5 siRNA assessed as induction of autophagy by measuring p62 degradation at 0.5 uM by Western blot analysis; type: cell-based
Outline: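 HCT-116 cells first transfected with ATG5 siRNA or scramble siRNA; after silencing, exposed to 0.5 µM test agent or normal saline, then ATG5, AMPKα, p-AMPKα, p62 and LC3 protein assessed by western blot.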

HCT-116 [12] = experiment: Decrease in BRD4 expression in human HCT116 cells at 0.2 to 0.5 uM incubated for 24 hrs by western blot analysis; type: functional, cell-based
Histone deacetylase 11 = Histone deacetylase 11 (Homo sapiens, UniProt Q96DB2); experiment: Inhibition of HDAC11 (unknown origin) using biotinylated histone H3 KAc peptide (1 to 21 residues) as substrate by HTRF assay
[13] = Cmax in Sprague-Dawley rat at 30 mg/kg, po measured up to 1440 mins by UPLC-QTOF/MS analysis; type: ADME, organism-based; design: dose 30 mg/kg, route oral; conditions: in vivo
[14] = target: T1, Bromodomain-containing protein 4; experiment: Inhibition of BRD4 in human HCT116 cells transfected with GFP-LC3 assessed as induction of autophagy by measuring increase in LC3 puncta at 0.5 uM measured after 24 hrs by confocal fluorescence microscopy; type: cell-based
Outline: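 HCT-116 cells transfected with GFP-LC3 plasmid, then incubated 24 h with 0.5 µM test agent; LC3 puncta (autophagosomes) imaged by confocal fluorescence microscopy.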

[15] = target: T1, Bromodomain-containing protein 4; experiment: Inhibition of BRD4 in human HCT116 cells assessed as induction of autophagy by measuring p62 degradation at 0.5 uM measured after 24 hrs by Western blot analysis; type: cell-based
Mus musculus [16] = experiment: Increase in phosphorylated STAT3 expression in tumor tissue of BALB/cAnNCrl mouse xenografted with human HCT116 cells at 15 to 30 mg/kg, po administered on day 1 to day 19 measured on day 19 by immunohistochemical analysis; type: functional, organism-based; outline: as §1
[17] = Oral bioavailability in Sprague-Dawley rat at 30 mg/kg measured up to 1440 mins by UPLC-QTOF/MS analysis; type: ADME, organism-based; conditions: in vivo
[18] = target: T1, Bromodomain-containing protein 4; experiment: Inhibition of BRD4 in human HCT116 cells assessed as induction of autophagy by measuring decrease in p62 expression at 0.2 to 0.5 uM measured after 24 hrs by Western blot analysis; type: cell-based
[19] = Tmax in Sprague-Dawley rat at 30 mg/kg, po measured up to 1440 mins by UPLC-QTOF/MS analysis; type: ADME, organism-based; conditions: in vivo

Sequence of Histone deacetylase 11 (Q96DB2 whole entry, the tested form may be a part): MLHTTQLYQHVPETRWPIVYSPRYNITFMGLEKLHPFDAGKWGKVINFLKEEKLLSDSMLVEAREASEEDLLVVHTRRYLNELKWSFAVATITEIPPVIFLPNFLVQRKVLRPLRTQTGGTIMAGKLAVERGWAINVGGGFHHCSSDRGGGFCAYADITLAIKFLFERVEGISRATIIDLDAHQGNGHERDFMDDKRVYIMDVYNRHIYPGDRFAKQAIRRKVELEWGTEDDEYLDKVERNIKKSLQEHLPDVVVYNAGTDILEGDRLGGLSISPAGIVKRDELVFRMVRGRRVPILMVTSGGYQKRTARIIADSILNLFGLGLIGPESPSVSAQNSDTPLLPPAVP
Sequence of Bromodomain-containing protein 3 (Q15059 whole entry, the tested form may be a part): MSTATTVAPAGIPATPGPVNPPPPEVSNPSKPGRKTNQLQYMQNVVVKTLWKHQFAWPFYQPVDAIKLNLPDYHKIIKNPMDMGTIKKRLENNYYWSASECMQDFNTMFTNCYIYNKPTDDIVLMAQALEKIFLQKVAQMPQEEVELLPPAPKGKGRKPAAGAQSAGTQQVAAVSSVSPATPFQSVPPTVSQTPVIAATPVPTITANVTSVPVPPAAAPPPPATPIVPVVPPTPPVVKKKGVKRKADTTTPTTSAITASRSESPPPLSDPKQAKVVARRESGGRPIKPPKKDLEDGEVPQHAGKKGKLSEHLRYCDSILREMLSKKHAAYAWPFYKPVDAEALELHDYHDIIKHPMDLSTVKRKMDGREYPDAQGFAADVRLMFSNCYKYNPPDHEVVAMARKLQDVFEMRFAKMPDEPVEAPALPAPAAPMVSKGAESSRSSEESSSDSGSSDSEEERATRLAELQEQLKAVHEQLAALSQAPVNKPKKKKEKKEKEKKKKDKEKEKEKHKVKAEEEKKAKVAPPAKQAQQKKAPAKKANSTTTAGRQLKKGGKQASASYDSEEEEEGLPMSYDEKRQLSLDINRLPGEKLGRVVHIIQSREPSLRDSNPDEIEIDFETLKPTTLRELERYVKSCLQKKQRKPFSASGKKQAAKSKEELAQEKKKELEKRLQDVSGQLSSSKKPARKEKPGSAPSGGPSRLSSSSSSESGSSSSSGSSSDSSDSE

Cc1cc(-c2nc3sc4c(c3c(=O)[nH]2)CCN(C)C4)cc(C)c1OCCCCCC(=O)NO
inhibition (HCT-116 [1]): Active | viability at 0.5 µM (HCT-116 [2]): 44.9% | IC50 [3]: > 20 µM | Activity (HCT-116 [4]): 8.2% | Activity (LoVo): Active | inhibition (Mus musculus [5]): Active | inhibition (Homo sapiens [6]): Active | inhibition (Mus musculus [7]): Active | Activity (HCT-116 [8]): Dose-dependent effect | T/C (HCT-116 [9]): 42.7% | inhibition (Homo sapiens [10]): Active | inhibition [11]: inactive | inhibition (HCT-116 [12]): Active | IC50 (Histone deacetylase 11): > 10 µM | Cmax [13]: 5360 ng/mL | inhibition [14]: Active | inhibition [15]: Active | Activity (Mus musculus [16]): inactive | bioavailability [17]: 40.5% | inhibition [18]: Active | Tmax [19]: 1.53 h
